Legend:
[1] = Displacement of [3H]-Di-o-tolyguanidine from guinea pig sigma2 receptor after 120 mins by liquid scintillation counting analysis; design: species or system Cavia porcellus
[2] = biological target: Voltage-gated inwardly rectifying potassium channel KCNH2 (Homo sapiens, UniProt Q12809); assay: Binding affinity to human ERG channel by patch clamp assay
Salmonella typhimurium = assay: Genotoxicity in Salmonella typhimurium by Ames test; type: toxicity, organism-based; conditions: salmonella enterica subsp. enterica serovar typhimurium
HepG2 [3] = assay: Cytotoxicity against human HepG2 cells up to 100 uM by neutral red uptake assay; type: cell-based
HepG2 [4] = assay: Cytotoxicity against human HepG2 cells up to 100 uM by MTT assay; type: cell-based
Cytochrome P450 2C9 = Cytochrome P450 2C9 (Homo sapiens, UniProt P11712); assay: Inhibition of human recombinant CYP2C9; type: ADME
Cytochrome P450 2C19 = Cytochrome P450 2C19 (Homo sapiens, UniProt P33261); assay: Inhibition of human recombinant CYP2C19; type: ADME
Cytochrome P450 1A2 = biological target: T1, Cytochrome P450 1A2 (Homo sapiens, UniProt P05177); assay: Inhibition of human recombinant CYP1A2; type: ADME
T1 sequence (P05177 whole entry): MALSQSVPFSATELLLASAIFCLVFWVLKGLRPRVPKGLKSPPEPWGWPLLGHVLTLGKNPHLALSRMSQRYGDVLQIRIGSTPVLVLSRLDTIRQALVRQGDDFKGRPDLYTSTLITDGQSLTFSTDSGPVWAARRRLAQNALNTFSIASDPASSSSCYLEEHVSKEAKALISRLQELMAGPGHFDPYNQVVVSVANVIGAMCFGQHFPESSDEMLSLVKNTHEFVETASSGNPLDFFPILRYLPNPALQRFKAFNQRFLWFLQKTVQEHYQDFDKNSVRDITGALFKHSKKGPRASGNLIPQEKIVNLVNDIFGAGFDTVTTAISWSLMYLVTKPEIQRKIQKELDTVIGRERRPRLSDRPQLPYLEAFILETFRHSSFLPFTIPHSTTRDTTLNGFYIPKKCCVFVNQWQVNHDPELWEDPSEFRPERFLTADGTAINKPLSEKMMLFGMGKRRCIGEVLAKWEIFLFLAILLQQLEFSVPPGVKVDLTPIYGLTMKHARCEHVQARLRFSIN

Mus musculus [5] = assay: Antinociceptive activity in CD1 mouse assessed as inhibition of formalin-induced pain at 80 mg/kg, ip administered 15 mins before formalin-challenge measured after 15 to 30 mins; type: functional; conditions: route intraperitoneal
In short: (§1)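 Male CD1 mice, 6–8 weeks old (n = 8–12 per group), were dosed ip at 10 mL/kg in 0.5% HPMC vehicle. 15 min later, 20 μL of 2.5% formalin (0.92% formaldehyde) was injected into the right hind paw, midplantar. Licking/biting time was scored 0–5 min (phase I) and 15–30 min (phase II).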

Mus musculus [6] = assay: Antinociceptive activity in CD1 mouse assessed as inhibition of formalin-induced pain at 40 mg/kg, ip administered 15 mins before formalin-challenge measured after 15 to 30 mins; type: functional; conditions: route intraperitoneal; in short: as §1
Mus musculus [7] = assay: Antinociceptive activity in CD1 mouse assessed as inhibition of capsaicin-induced mechanical hypersensitivity at 80 mg/kg, po administered 30 mins before capsaicin-challenge measured after 15 mins; type: functional
[8] = biological target: 5-hydroxytryptamine receptor 2B (Homo sapiens, UniProt P41595); assay: Binding affinity to human 5-HT2B receptor
[9] = Dissociation constant, pKa of the compound; type: physicochemical
In short: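 pKa measured experimentally by pH-metric titration on an automated GlpKa instrument.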

[10] = biological target: Sigma non-opioid intracellular receptor 1 (Homo sapiens, UniProt Q99720); assay: Displacement of [3H]-(+)-pentazocine from human sigma1 receptor transfected in HEK293 cells after 120 mins by liquid scintillation counting analysis; type: cell-based
Cytochrome P450 2D6 = Cytochrome P450 2D6 (Homo sapiens, UniProt P10635); assay: Inhibition of human recombinant CYP2D6; type: ADME
Cytochrome P450 3A4 = Cytochrome P450 3A4 (Homo sapiens, UniProt P08684); assay: Inhibition of human recombinant CYP3A4; type: ADME
Liver microsomes [11] = assay: Intrinsic clearance in human liver microsomes assessed per milligram of protein; type: ADME, Microsome
Liver microsomes [12] = assay: Intrinsic clearance in rat liver microsomes assessed per milligram of protein; type: ADME, Microsome
Liver = assay: Intrinsic clearance in mouse liver microsomes assessed per milligram of protein; type: ADME, Microsome
[13] = Kinetic solubility of the compound; type: physicochemical; conditions: read-out: Kinetic_solubility
In short: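 Kinetic solubility: compound solution at 1% DMSO in phosphate buffer, pH 7.4, quantified by HPLC.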

Mus musculus [14] = assay: Antinociceptive activity in ip dosed CD1 mouse assessed as inhibition of formalin-induced pain administered 15 mins before formalin-challenge measured after 15 to 30 mins; type: functional, organism-based; in short: as §1

Sequence of Sigma non-opioid intracellular receptor 1 (Q99720 whole entry): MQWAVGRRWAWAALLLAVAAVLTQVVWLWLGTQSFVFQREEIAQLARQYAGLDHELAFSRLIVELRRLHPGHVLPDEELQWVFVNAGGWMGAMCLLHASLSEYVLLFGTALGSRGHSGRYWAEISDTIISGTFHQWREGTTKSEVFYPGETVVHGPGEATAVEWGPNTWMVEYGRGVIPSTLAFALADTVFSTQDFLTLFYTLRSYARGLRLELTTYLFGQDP
Sequence of 5-hydroxytryptamine receptor 2B (P41595 whole entry): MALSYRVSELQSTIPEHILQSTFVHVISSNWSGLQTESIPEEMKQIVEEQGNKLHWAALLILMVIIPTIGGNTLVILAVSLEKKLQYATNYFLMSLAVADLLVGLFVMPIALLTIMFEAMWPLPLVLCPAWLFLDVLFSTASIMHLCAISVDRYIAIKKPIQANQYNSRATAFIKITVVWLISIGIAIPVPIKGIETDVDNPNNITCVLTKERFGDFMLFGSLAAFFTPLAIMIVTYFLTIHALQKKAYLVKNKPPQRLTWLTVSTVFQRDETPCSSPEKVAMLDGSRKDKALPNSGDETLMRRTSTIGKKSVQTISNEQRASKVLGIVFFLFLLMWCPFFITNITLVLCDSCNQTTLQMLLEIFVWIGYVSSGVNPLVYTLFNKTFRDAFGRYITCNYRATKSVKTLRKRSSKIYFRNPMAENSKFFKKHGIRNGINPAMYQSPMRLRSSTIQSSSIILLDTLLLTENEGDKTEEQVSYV
Sequence of Cytochrome P450 2C9 (P11712 whole entry): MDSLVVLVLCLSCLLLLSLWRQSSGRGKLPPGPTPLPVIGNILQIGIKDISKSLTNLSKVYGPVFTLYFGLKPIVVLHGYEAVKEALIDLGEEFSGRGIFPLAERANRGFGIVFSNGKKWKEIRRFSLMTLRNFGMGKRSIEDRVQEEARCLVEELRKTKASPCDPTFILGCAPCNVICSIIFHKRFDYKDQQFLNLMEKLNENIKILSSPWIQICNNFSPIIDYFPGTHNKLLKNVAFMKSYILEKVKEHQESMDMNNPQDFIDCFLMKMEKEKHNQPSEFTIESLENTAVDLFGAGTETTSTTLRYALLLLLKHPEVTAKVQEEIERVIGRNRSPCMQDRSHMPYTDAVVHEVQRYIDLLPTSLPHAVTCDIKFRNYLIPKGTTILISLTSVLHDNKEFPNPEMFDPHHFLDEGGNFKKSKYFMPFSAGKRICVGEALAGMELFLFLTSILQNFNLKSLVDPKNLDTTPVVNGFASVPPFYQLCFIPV
Sequence of Voltage-gated inwardly rectifying potassium channel KCNH2 (Q12809 whole entry): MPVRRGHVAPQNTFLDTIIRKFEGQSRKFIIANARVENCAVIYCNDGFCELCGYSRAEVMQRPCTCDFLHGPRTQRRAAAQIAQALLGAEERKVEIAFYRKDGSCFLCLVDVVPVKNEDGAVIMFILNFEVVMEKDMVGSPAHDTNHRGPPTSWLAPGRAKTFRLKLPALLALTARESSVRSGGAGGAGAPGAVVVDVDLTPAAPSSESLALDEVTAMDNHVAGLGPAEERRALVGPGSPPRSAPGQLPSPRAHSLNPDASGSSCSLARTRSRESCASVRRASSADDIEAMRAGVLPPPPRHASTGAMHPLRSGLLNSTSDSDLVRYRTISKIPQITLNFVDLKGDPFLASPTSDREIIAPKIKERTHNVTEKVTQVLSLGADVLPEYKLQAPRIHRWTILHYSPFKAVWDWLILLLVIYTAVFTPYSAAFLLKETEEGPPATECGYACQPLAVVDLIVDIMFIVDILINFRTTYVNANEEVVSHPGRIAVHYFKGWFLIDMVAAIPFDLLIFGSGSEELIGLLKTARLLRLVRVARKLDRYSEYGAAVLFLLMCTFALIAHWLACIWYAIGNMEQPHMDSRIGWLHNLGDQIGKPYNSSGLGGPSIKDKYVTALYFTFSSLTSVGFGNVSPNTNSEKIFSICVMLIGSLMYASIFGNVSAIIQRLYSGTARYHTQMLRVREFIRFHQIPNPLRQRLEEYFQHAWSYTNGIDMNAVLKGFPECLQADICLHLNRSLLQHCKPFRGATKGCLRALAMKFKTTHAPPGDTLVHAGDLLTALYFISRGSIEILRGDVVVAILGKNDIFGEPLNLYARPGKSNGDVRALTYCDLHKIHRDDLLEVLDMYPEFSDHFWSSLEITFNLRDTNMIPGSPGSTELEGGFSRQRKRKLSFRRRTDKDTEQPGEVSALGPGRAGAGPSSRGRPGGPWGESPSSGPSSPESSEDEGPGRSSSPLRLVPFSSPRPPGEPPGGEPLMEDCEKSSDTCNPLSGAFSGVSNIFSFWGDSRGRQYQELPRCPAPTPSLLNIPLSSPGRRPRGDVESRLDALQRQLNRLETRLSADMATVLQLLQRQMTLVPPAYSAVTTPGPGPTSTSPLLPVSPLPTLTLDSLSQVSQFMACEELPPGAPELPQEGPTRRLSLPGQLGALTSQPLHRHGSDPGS
Sequence of Cytochrome P450 3A4 (P08684 whole entry): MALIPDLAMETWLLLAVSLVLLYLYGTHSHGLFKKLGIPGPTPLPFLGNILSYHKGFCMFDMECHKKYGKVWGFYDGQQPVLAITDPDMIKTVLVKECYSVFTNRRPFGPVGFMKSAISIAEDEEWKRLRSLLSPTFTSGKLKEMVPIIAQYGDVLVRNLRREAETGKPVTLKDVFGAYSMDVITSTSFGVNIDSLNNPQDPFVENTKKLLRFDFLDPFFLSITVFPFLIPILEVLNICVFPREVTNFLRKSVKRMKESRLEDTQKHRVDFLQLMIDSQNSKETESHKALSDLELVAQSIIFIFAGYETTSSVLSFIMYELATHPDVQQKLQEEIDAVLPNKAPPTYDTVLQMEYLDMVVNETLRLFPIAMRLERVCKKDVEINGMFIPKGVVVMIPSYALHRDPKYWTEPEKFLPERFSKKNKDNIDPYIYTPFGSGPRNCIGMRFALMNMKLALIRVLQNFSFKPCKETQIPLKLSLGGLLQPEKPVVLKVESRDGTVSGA
Sequence of Cytochrome P450 2D6 (P10635 whole entry): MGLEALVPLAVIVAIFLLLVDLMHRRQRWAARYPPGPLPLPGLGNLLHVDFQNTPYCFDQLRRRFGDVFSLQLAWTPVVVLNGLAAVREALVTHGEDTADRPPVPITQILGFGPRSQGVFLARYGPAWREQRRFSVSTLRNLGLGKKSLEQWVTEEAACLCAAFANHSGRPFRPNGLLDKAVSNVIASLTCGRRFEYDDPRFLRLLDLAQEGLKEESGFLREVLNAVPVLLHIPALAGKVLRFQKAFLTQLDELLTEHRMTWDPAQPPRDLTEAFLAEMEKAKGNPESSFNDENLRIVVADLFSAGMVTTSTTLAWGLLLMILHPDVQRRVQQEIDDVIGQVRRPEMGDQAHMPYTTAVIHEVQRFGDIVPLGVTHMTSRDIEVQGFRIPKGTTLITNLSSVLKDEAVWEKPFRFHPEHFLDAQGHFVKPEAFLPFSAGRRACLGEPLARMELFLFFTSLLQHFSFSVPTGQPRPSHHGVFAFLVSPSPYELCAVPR
Sequence of Cytochrome P450 2C19 (P33261 whole entry): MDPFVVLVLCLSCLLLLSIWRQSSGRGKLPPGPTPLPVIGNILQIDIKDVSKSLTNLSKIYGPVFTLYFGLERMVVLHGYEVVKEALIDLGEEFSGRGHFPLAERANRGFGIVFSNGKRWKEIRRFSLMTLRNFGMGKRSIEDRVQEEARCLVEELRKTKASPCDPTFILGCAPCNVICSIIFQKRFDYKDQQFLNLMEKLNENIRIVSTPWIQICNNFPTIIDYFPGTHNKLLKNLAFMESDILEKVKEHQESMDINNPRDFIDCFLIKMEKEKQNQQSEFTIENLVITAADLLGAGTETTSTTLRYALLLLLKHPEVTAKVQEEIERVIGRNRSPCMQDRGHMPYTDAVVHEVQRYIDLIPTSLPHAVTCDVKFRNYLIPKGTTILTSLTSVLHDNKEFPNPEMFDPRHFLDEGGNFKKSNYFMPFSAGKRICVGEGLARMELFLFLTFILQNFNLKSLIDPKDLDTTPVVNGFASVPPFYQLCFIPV

## Cc1cc(OCCN2CCOCC2)nn1-c1ccc2ccccc2c1
[1]
  Ki: 1000 nM

## CC(C)CCOc1ccc2c(c1)[C@H]1OCCC[C@H]1[C@@H](C1CCOCC1)N2 [listing 1 of 2 here]
[2]
  IC50: > 10000 nM
Salmonella typhimurium
  Activity: Non-toxic
HepG2 [3]
  Activity: Non-toxic
HepG2 [4]
  Activity: Non-toxic
Cytochrome P450 2C9
  IC50: > 5000 nM
Cytochrome P450 2C19
  IC50: > 5000 nM
Cytochrome P450 1A2
  IC50: > 5000 nM
Mus musculus [5]
  inhibition in vivo at 80 mg/kg: 81%
Mus musculus [6]
  inhibition in vivo at 40 mg/kg: 40%
Mus musculus [7]
  inhibition in vivo at 80 mg/kg: 63%
[8]
  Ki: 5300 nM
[9]
  pKa: 3.8
[1]
  Ki: 1000 nM
[10]
  Ki: 30 nM
Cytochrome P450 2D6
  IC50: > 5000 nM
Cytochrome P450 3A4
  IC50: > 5000 nM
Liver microsomes [11]
  CLH: 5 µL/min
Liver microsomes [12]
  CLH: 21.7 µL/min
Liver
  CLH: 15.1 µL/min

## CCCCCc1ccc2c(c1)[C@H]1OCCC[C@H]1[C@@H](C1CCCCC1)N2
[13]
  solubility kinetic: < 1 µM
[1]
  Ki: 1000 nM
[10]
  Ki: 19 nM

## CCCCCc1ccc2c(c1)[C@@H]1OCCC[C@@H]1[C@H](C1CCCCC1)N2
[1]
  Ki: 1000 nM
[10]
  Ki: > 1000 nM

## CC(C)CCOc1ccc2c(c1)[C@H]1OCCC[C@H]1[C@@H](C1CCCCC1)N2
[13]
  solubility kinetic: < 1 µM
[1]
  Ki: 1000 nM
[10]
  Ki: 14 nM

## CC(C)CCOc1ccc2c(c1)[C@@H]1OCCC[C@@H]1[C@H](C1CCCCC1)N2
[1]
  Ki: 1000 nM
[10]
  Ki: > 1000 nM

## CC(C)CCOc1ccc2c(c1)[C@@H]1OCCC[C@@H]1[C@H](C1CCOCC1)N2
[1]
  Ki: 1000 nM
[10]
  Ki: > 1000 nM

## CC(C)CCOc1ccc2c(c1)[C@H]1OCCC[C@H]1[C@@H](C1CCOCC1)N2 [listing 2 of 2 here]
Mus musculus [14]
  inhibition: Dose-dependent effect

## CCCCOc1ccc2c(c1)[C@H]1OCC[C@H]1[C@@H](C1CCCCC1)N2 (racemic)
[1]
  Ki: 1000 nM
[10]
  Ki: > 1000 nM

## CC(C)CCOc1ccc2c(c1)[C@H]1OCC[C@H]1[C@@H](C1CCCCC1)N2 (racemic)
[1]
  Ki: 1000 nM
[10]
  Ki: 108 nM

## CCCCCc1ccc2c(c1)[C@H]1OCCC[C@H]1[C@@H](C(CC)CC)N2 (racemic)
[1]
  Ki: 1000 nM
[10]
  Ki: 410 nM

## CCCCCc1ccc2c(c1)[C@H]1OCCC[C@H]1[C@@H](C1CCOCC1)N2 (racemic)
[1]
  Ki: 1000 nM
[10]
  Ki: 67 nM

## CCCCOc1ccc2c(c1)[C@H]1OCCC[C@H]1[C@@H](C1CC1)N2 (racemic)
[1]
  Ki: 1000 nM
[10]
  Ki: > 1000 nM

## CCCCOc1ccc2c(c1)[C@H]1OCCC[C@H]1[C@@H](c1ccccc1)N2 (racemic)
[1]
  Ki: 1000 nM
[10]
  Ki: > 1000 nM

## CC(C)CCOc1ccc2c(c1)[C@H]1OCCC[C@H]1[C@@H](C1CCCC1)N2 (racemic)
[1]
  Ki: 1000 nM
[10]
  Ki: 124 nM

## CC(C)CCOc1ccc2c(c1)[C@H]1OCCC[C@H]1[C@@H](C1CCOCC1)N2 (racemic)
[10]
  Ki: 84 nM

## CC(C)CCOc1ccc2c(c1)[C@H]1OCCC[C@H]1[C@@H](C1CCNCC1)N2 (racemic)
[1]
  Ki: 1000 nM
[10]
  Ki: 536 nM

## CCN1CCC([C@H]2Nc3ccc(OCCC(C)C)cc3[C@H]3OCCC[C@H]32)CC1 (racemic)
[1]
  Ki: 1000 nM
[10]
  Ki: 317 nM

## CC(C)CCOc1ccc2c(c1)[C@H]1OCCC[C@H]1[C@@H](C1CCN(Cc3ccccc3)CC1)N2 (racemic)
[13]
  solubility kinetic: < 1 µM
[1]
  Ki: 1000 nM
[10]
  Ki: 15 nM

## CCCCCc1ccc2c(c1)[C@H]1OCCC[C@H]1[C@@H](C1CCCCC1)N2 (racemic)
[10]
  Ki: 43 nM

## CC(C)CCOc1ccc2c(c1)[C@H]1OCCC[C@H]1[C@@H](C1CCCCC1)N2 (racemic)
[10]
  Ki: 52 nM

## Clc1cccc(Oc2ccc3c(c2)[C@H]2OCCC[C@H]2[C@@H](C2CCCCC2)N3)c1 (racemic)
[1]
  Ki: 1000 nM
[10]
  Ki: 377 nM

## Clc1cccc(Oc2ccc3c(c2)[C@H]2OCCC[C@H]2[C@H](C2CCCCC2)N3)c1 (racemic)
[1]
  Ki: 1000 nM
[10]
  Ki: > 1000 nM

## Clc1ccccc1Oc1ccc2c(c1)[C@H]1OCCC[C@H]1[C@@H](C1CCCCC1)N2 (racemic)
[1]
  Ki: 1000 nM
[10]
  Ki: > 1000 nM

## Clc1ccc(Oc2ccc3c(c2)[C@H]2OCCC[C@H]2[C@@H](C2CCCCC2)N3)cc1Cl (racemic)
[1]
  Ki: 1000 nM
[10]
  Ki: 79 nM

## c1ccc(Oc2ccc3c(c2)[C@H]2OCCC[C@H]2[C@@H](C2CCCCC2)N3)cc1 (racemic)
[1]
  Ki: 1000 nM
[10]
  Ki: > 1000 nM

## c1ccc2c(c1)N[C@H](C1CCCCC1)[C@@H]1CCCO[C@H]21 (racemic)
[1]
  Ki: 1000 nM
[10]
  Ki: > 1000 nM

## CCCCc1ccc2c(c1)[C@H]1OCCC[C@H]1[C@@H](C1CCCCC1)N2 (racemic)
[1]
  Ki: 1000 nM
[10]
  Ki: > 1000 nM

## CCCCOc1ccc2c(c1)[C@H]1OCCC[C@H]1[C@@H](C1CCCCC1)N2 (racemic)
[1]
  Ki: 1000 nM
[10]
  Ki: 178 nM

## Fc1ccc(COc2ccc3c(c2)[C@H]2OCCC[C@H]2[C@@H](C2CCCCC2)N3)cc1 (racemic)
[1]
  Ki: 1000 nM
[10]
  Ki: > 1000 nM

## c1cc2c(cc1C1CCCCC1)[C@H]1OCCC[C@H]1[C@@H](C1CCCCC1)N2 (racemic)
[1]
  Ki: 1000 nM
[10]
  Ki: > 1000 nM

## c1ccc(-c2ccc3c(c2)[C@H]2OCCC[C@H]2[C@@H](C2CCCCC2)N3)cc1 (racemic)
[1]
  Ki: 1000 nM
[10]
  Ki: > 1000 nM

## CCCNS(=O)(=O)c1ccc2c(c1)[C@H]1OCCC[C@H]1[C@@H](C1CCCCC1)N2 (racemic)
[1]
  Ki: 1000 nM
[10]
  Ki: > 1000 nM

## O=C(Nc1ccc2c(c1)[C@H]1OCCC[C@H]1[C@@H](C1CCCCC1)N2)c1ccccc1 (racemic)
[1]
  Ki: 1000 nM
[10]
  Ki: > 1000 nM

## Clc1ccc(Oc2ccc3c(c2)[C@H]2OCC[C@H]2[C@@H](C2CCCCC2)N3)cc1 (racemic)
[1]
  Ki: 1000 nM
[10]
  Ki: 302 nM

## CCCCCc1ccc2c(c1)[C@H]1OCC[C@H]1[C@@H](C1CCCCC1)N2 (racemic)
[1]
  Ki: 1000 nM
[10]
  Ki: 245 nM

## Clc1ccc(Oc2ccc3c(c2)[C@H]2OCCC[C@H]2[C@@H](C2CCCCC2)N3)cc1 (racemic)
[13]
  solubility kinetic: < 0.4 µM
[1]
  Ki: > 1000 nM
[10]
  Ki: 194 nM

## Clc1ccc(Oc2ccc3c(c2)[C@H]2OCCC[C@H]2[C@H](C2CCCCC2)N3)cc1 (racemic)
[1]
  Ki: 1000 nM
[10]
  Ki: > 1000 nM

## O=C(CCCN1CCC(O)(c2ccc(Cl)cc2)CC1)c1ccc(F)cc1 [HALOPERIDOL]
[1]
  Ki: 1000 nM
